Laboratory results: ChEMBL document CHEMBL1156219, “Discovery of novel N-acylsulfonamide analogs as potent and selective EP3 receptor antagonists” (Bioorg Med Chem Lett, 2010)

Columns and labels:
[1] = target: T1, Prostaglandin E2 receptor EP3 subtype (Mus musculus, UniProt P30557); assay: Antagonist activity at mouse EP3 receptor expressed in CHO cells assessed as inhibition of PGE2-induced increase in intracellular calcium level after 1 hr by FDSS in presence of 1% bovine serum albumin; type: functional, cell-based
T1 sequence (P30557 whole entry): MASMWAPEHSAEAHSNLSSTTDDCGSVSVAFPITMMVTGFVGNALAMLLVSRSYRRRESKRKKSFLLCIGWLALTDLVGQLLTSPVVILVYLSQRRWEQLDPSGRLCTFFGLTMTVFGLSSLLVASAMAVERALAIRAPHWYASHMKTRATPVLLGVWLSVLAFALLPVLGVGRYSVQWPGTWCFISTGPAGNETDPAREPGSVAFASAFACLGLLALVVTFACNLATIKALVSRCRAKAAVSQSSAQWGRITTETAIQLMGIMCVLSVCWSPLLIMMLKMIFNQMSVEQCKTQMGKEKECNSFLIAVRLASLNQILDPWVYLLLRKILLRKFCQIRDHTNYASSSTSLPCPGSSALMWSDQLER

[2] = target: T1, Prostaglandin E2 receptor EP3 subtype; assay: Displacement of [3H]PGE2 from mouse EP3 receptor expressed in CHO cells after 60 mins by scintillation counter; type: cell-based
[3] = target: Prostaglandin E2 receptor EP4 subtype (Mus musculus, UniProt P32240); assay: Displacement of [3H]PGE2 from mouse EP4 receptor expressed in CHO cells after 60 mins by scintillation counter; type: cell-based
Chain of Prostaglandin E2 receptor EP4 subtype (P32240 whole entry): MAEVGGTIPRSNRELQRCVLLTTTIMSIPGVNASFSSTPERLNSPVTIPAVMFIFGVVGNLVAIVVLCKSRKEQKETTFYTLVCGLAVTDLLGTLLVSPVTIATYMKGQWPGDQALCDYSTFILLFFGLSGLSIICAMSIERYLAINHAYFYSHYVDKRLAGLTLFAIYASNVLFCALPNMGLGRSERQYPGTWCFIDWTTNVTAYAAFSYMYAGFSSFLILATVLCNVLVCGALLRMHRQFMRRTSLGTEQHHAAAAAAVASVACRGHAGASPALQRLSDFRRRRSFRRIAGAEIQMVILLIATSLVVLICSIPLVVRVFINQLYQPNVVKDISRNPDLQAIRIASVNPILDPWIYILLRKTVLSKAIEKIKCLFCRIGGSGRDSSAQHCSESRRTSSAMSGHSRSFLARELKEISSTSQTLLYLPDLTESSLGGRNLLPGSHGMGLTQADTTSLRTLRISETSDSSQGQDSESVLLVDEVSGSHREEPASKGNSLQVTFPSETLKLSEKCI

[4] = target: T2, Prostaglandin E2 receptor EP1 subtype (Mus musculus, UniProt P35375); assay: Displacement of [3H]PGE2 from mouse EP1 receptor expressed in CHO cells after 60 mins by scintillation counter; type: cell-based
T2 sequence (P35375 whole entry): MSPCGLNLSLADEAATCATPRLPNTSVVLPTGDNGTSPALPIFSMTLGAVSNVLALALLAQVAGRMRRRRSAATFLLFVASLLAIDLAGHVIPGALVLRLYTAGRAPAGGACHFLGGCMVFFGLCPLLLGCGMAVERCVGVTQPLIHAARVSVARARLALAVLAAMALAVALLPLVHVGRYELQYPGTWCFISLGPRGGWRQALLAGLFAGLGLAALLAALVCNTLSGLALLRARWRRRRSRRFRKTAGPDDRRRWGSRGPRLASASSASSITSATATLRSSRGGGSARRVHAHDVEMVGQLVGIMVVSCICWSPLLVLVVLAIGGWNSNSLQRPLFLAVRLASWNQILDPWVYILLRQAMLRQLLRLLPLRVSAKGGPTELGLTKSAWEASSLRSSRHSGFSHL

[5] = test system: Rattus norvegicus; assay: Inhibition of PGE2-induced uterine contraction in pregnant rat at 1 mg/kg, id; type: functional; conditions: route intraduodenal
In short: (§1)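 Pregnant rats received test agent intraduodenally (0.3 or 1 mg/kg tested). Uterine contraction was induced with PGE2 and suppression scored as % inhibition. Each value is the mean of two experiments.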

[6] = target: Prostaglandin E2 receptor EP2 subtype (Mus musculus, UniProt Q62053); assay: Displacement of [3H]PGE2 from mouse EP2 receptor expressed in CHO cells after 60 mins by scintillation counter; type: cell-based
Chain of Prostaglandin E2 receptor EP2 subtype (Q62053 whole entry): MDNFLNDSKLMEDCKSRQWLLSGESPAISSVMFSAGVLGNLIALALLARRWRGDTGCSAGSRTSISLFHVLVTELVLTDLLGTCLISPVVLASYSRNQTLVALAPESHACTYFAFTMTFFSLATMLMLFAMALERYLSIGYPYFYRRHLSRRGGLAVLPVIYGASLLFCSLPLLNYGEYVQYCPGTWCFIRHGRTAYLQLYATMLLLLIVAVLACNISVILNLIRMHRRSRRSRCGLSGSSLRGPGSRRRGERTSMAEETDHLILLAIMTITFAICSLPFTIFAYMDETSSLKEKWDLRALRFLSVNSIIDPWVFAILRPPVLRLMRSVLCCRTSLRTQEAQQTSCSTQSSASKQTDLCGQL

[7] = test system: Rattus norvegicus; assay: Inhibition of PGE2-induced uterine contraction in pregnant rat at 3 mg/kg, po after 4 hrs; type: functional
[8] = test system: Rattus norvegicus; assay: Inhibition of PGE2-induced uterine contraction in pregnant rat at 0.3 mg/kg, id; type: functional; conditions: route intraduodenal; in short: as §1
[9] = test system: Rattus norvegicus; assay: Inhibition of PGE2-induced uterine contraction in id dosed pregnant rat; type: functional, organism-based; in short: as §1

SMILES	IC50 [1]	Ki [2]	Ki [3]	Ki [4]	inhibition in vivo at 1 mg/kg [5]	Ki [6]	inhibition in vivo at 3 mg/kg [7]	inhibition in vivo at 0.3 mg/kg [8]	inhibition [9]
N#Cc1cccc(S(=O)(=O)NC(=O)CCc2ccc(Cn3cccn3)cc2OCCc2ccc3ccccc3c2)c1	18 nM	0.065 nM	–	–	–	–	–	–	–
O=C(CCc1ccc(Cn2cccn2)cc1OCCc1cccc(N2CCOCC2)c1)NS(=O)(=O)c1ccc(F)c(F)c1	6.4 nM	0.54 nM	3700 nM	560 nM	33%	> 10000 nM	–	–	–
CS(=O)(=O)NC(=O)CCc1ccc(Cn2cccn2)cc1OCCc1ccc2ccccc2c1	> 10000 nM	22 nM	–	–	–	–	–	–	–
O=C(NCc1ccc(Cn2cccn2)cc1OCCc1ccc2ccccc2c1)NS(=O)(=O)c1ccccc1	820 nM	15 nM	–	–	–	–	–	–	–
O=C(CCc1ccc(Cn2cccn2)cc1OCCc1ccc2ccccc2c1)NS(=O)(=O)c1ccc(Cl)c(Cl)c1	7.8 nM	0.45 nM	–	–	–	–	–	–	–
O=C(CCc1ccc(Cn2cccn2)cc1OCCc1ccc2ccccc2c1)NS(=O)(=O)c1ccccn1	190 nM	1.6 nM	–	–	–	–	–	–	–
O=C(CCc1ccc(Cn2cccn2)cc1OCCOc1ccccc1)NS(=O)(=O)c1ccc(F)c(F)c1	51 nM	0.27 nM	> 10000 nM	2800 nM	28%	> 10000 nM	–	–	–
O=C(NS(=O)(=O)CCc1ccc(Cn2cccn2)cc1OCCc1ccc2ccccc2c1)c1ccccc1	> 10000 nM	140 nM	–	–	–	–	–	–	–
Cc1ccc(S(=O)(=O)NC(=O)CCc2ccc(Cn3cccn3)cc2OCCc2ccc3ccccc3c2)cc1Cl	10 nM	0.43 nM	–	–	–	–	–	–	–
Cc1csc(S(=O)(=O)NC(=O)CCc2ccc(Cn3cccn3)cc2OCCc2ccc3ccccc3c2)n1	110 nM	0.35 nM	–	–	–	–	–	–	–
O=C(CCc1ccc(Cn2cccn2)cc1OCCc1ccc2ccccc2c1)NS(=O)(=O)c1cccnc1	150 nM	1 nM	–	–	–	–	–	–	–
N#Cc1cccc(OCc2ccc(CCC(=O)NS(=O)(=O)c3ccc(F)c(F)c3)c(OCCc3ccc4ccccc4c3)c2)c1	24 nM	0.51 nM	2300 nM	> 10000 nM	92%	> 10000 nM	66%	50%	–
CN(C)Cc1ccc(CCC(=O)NS(=O)(=O)c2ccc(F)c(F)c2)c(OCCc2ccc3ccccc3c2)c1	24 nM	8.2 nM	> 10000 nM	> 10000 nM	32%	> 10000 nM	–	–	–
O=C(CCc1ccc(COc2cccnc2)cc1OCCc1ccc2ccccc2c1)NS(=O)(=O)c1ccc(F)c(F)c1	0.4 nM	0.16 nM	710 nM	1700 nM	71%	> 10000 nM	–	44%	–
O=C(CCc1ccc(Cn2cccn2)cc1OCCc1ccc2ccccc2c1)NS(=O)(=O)c1ccc(F)c(F)c1	1.2 nM	0.086 nM	2400 nM	2100 nM	76%	> 10000 nM	–	43%	Dose-dependent effect
Cc1cn(Cc2ccc(Cl)cc2Cl)c2c(/C=C/C(=O)NS(=O)(=O)c3cc(Cl)c(Cl)s3)cc(F)cc12	–	–	–	–	–	–	70%	–	–
Cc1ccc(S(=O)(=O)NC(=O)CCc2ccc(Cn3cccn3)cc2OCCc2ccc3ccccc3c2)o1	88 nM	0.58 nM	–	–	–	–	–	–	–
CN(CCOc1cc(Cn2cccn2)ccc1CCC(=O)NS(=O)(=O)c1ccc(F)c(F)c1)c1ccccc1	3.8 nM	0.12 nM	3500 nM	260 nM	50%	> 10000 nM	–	–	–
O=C(CCc1ccc(Cn2cccn2)cc1OCCc1ccc2ccccc2c1)NS(=O)(=O)c1ccccc1	140 nM	0.5 nM	–	–	–	–	–	–	–
O=C(CCc1ccc(Cn2cccn2)cc1OCCc1ccccc1)NS(=O)(=O)c1ccc(F)c(F)c1	59 nM	0.2 nM	2500 nM	1300 nM	51%	> 10000 nM	–	29%	–
O=C(O)CCc1ccc(Cn2cccn2)cc1OCCc1ccc2ccccc2c1	–	21 nM	–	–	–	–	–	–	–
O=C(CCc1ccc(Cn2cccn2)cc1OCCc1ccc2ccccc2c1)NS(=O)(=O)c1ccc(F)c(Cl)c1	5.5 nM	0.22 nM	–	–	–	–	–	–	–
O=C(CCc1ccc(CN2CCOCC2)cc1OCCc1ccc2ccccc2c1)NS(=O)(=O)c1ccc(F)c(F)c1	47 nM	1.2 nM	> 10000 nM	5000 nM	35%	> 10000 nM	–	–	–
